Key:
[1] = AUC (0 to infinity) in mouse at 20 mg/kg, iv administered as bolus dose by band-culture bioassay; conditions: in vivo
Moraxella catarrhalis = test: Antibacterial activity against Moraxella catarrhalis SR24290 after 20 hrs by agar dilution method; type: functional; conditions: SR24290, 20 h
In short: (§1)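 Agar dilution MIC on Sensitivity Disk Agar-N with 2-fold serial drug dilutions. Overnight Mueller Hinton broth cultures were diluted to about 10^6 CFU/mL, and 1 µL spots were applied. Plates were incubated 20 h at 37 °C before scoring.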

Haemophilus influenzae [2] = test: Antibacterial activity against beta-lactamase non-producing penicillin-resistant Haemophilus influenzae SR24106 after 20 hrs by agar dilution method; type: functional; conditions: SR24106, 20 h
In short: (§2)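 Agar dilution on Sensitivity Disk Agar-N. Overnight Mueller Hinton broth cultures were diluted to about 10^6 CFU/mL, and 1 µL spots were placed on agar plates holding 2-fold serial dilutions of antibiotic. Plates were incubated 20 h at 37 °C and then MICs were scored.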

[3] = Protein binding in ICR mouse plasma after 30 mins by ultra-filtration method; type: ADME, cell-free; conditions: read-out: PPB (converted)
In short: (§3)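 Mouse or monkey plasma was adjusted to pH 7 with CO2 and spiked with compound to a final 10 µg/ml. It was incubated 30 min at 37 °C, then ultrafiltered by centrifugation at 3200 rpm for 30 min at 25 °C. Free drug in the filtrate was measured by bioassay to give the bound fraction.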

[4] = Total clearance in mouse at 20 mg/kg, iv administered as bolus dose by band-culture bioassay; conditions: in vivo
Streptococcus pneumoniae [5] = test: Antibacterial activity against penicillin-resistant Streptococcus pneumoniae SR16675 after 20 hrs by agar dilution method; type: functional; conditions: SR16675, 20 h
In short: as §2

Escherichia coli = test: Antibacterial activity against Escherichia coli NIHJ JC-2 after 20 hrs by agar dilution method; type: functional; conditions: NIHJ JC-2, 20 h
In short: as §1

Staphylococcus aureus = test: Antibacterial activity against Staphylococcus aureus SMITH after 20 hrs by agar dilution method; type: functional
In short: as §1

[6] = AUC (0 to infinity) in monkey at 20 mg/kg, iv administered as bolus dose by HPLC method; type: ADME, organism-based, Macaca mulatta; design: dose 20 mg/kg, time infinity, route intravenous; conditions: rhesus monkey, in vivo
In short: (§4)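 Three monkeys per group received a single iv bolus of 20 mg/kg (1 mL/kg). Plasma levels were measured by HPLC. AUC0-∞, CLtot and T1/2 came from a 2-compartment fit.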

[7] = Half life in mouse at 20 mg/kg, iv administered as bolus dose by band-culture bioassay; conditions: in vivo
[8] = Protein binding in cynomolgus monkey plasma after 30 mins by ultra-filtration method; type: ADME, cell-free, Macaca fascicularis; conditions: read-out: PPB (converted)
In short: as §3

Streptococcus pneumoniae [9] = test: Antibacterial activity against penicillin-resistant Streptococcus pneumoniae SR16750 after 20 hrs by agar dilution method; type: functional; conditions: SR16750, 20 h
In short: as §2

[10] = Half life in monkey at 20 mg/kg, iv administered as bolus dose by HPLC method; type: ADME, organism-based, Macaca mulatta; conditions: rhesus monkey, in vivo
In short: as §4

Haemophilus influenzae [11] = test: Antibacterial activity against beta-lactamase non-producing penicillin-resistant Haemophilus influenzae SR11435 after 20 hrs by agar dilution method; type: functional; conditions: SR11435, 20 h
In short: as §2

[12] = Total clearance in monkey at 20 mg/kg, iv administered as bolus dose by HPLC method; type: ADME, organism-based, Macaca mulatta; conditions: rhesus monkey, in vivo
In short: as §4

Row | SMILES | AUC(0-inf) [1] | MIC (Moraxella catarrhalis) | MIC (Haemophilus influenzae [2]) | fraction unbound at 0.5 h [3] | clearance [4] | MIC (Streptococcus pneumoniae [5]) | MIC (Escherichia coli) | MIC (Staphylococcus aureus) | AUC [6] | half-life [7] | fraction unbound at 0.5 h [8] | MIC (Streptococcus pneumoniae [9]) | half-life [10] | MIC (Haemophilus influenzae [11]) | clearance [12]
1 | CCO/N=C(\C(=O)N[C@@H]1C(=O)N2C(C(=O)[O-])=C(/C=C/C[n+]3ccc(-c4cc(/C([O-])=N/C#N)n(C)c4)cc3)CS[C@H]12)c1csc(N)n1.[Na+] | 26000 ng·h/mL | 8 µg/mL | 0.125 µg/mL | 0.67 | 12.8 mL/min/kg | 0.25 µg/mL | 0.25 µg/mL | 0.5 µg/mL | 32100 ng·h/mL | 0.87 h | 0.23 | 0.5 µg/mL | 4.08 h | 0.063 µg/mL | 
2 | CCO/N=C(\C(=O)N[C@@H]1C(=O)N2C(C(=O)[O-])=C(/C=C/C[n+]3ccc(-c4cc(/C([O-])=N/C#N)n(C)n4)cc3)CS[C@H]12)c1csc(N)n1.[Na+] | 21300 ng·h/mL | 8 µg/mL | 0.25 µg/mL | 0.59 | 13.2 mL/min/kg | 0.125 µg/mL | 0.25 µg/mL | 0.5 µg/mL | 21800 ng·h/mL | 0.82 h | 0.41 | 0.5 µg/mL | 2.96 h | 0.063 µg/mL | 0.81 mL/min/kg
3 | CCO/N=C(\C(=O)N[C@@H]1C(=O)N2C(C(=O)[O-])=C(/C=C\C[n+]3ccc(-c4cc(/C([O-])=N/C#N)[nH]n4)cc3)CS[C@H]12)c1csc(N)n1.[Na+] |  | 1 µg/mL | 0.5 µg/mL |  |  | 0.5 µg/mL | 0.125 µg/mL | 0.25 µg/mL |  |  |  | 1 µg/mL |  | 0.25 µg/mL | 
4 | CCO/N=C(\C(=O)N[C@@H]1C(=O)N2C(C(=O)[O-])=C(/C=C/C[n+]3ccc(-c4cc(/C([O-])=N/C#N)[nH]n4)cc3)CS[C@H]12)c1csc(N)n1.[Na+] | 17400 ng·h/mL | 2 µg/mL | 0.125 µg/mL | 0.75 | 19.2 mL/min/kg | 0.125 µg/mL | 0.125 µg/mL | 0.25 µg/mL | 35400 ng·h/mL | 1.03 h | 0.27 | 0.25 µg/mL | 4.43 h | 0.063 µg/mL | 0.48 mL/min/kg
5 | CCO/N=C(\C(=O)N[C@@H]1C(=O)N2C(C(=O)[O-])=C(/C=C/C[n+]3ccc(-n4ccc(/C([O-])=N/C#N)n4)cc3)CS[C@H]12)c1csc(N)n1.[Na+] | 16800 ng·h/mL | 2 µg/mL | 0.125 µg/mL | 0.86 | 19.8 mL/min/kg | 0.25 µg/mL | 0.125 µg/mL | 0.5 µg/mL | 32100 ng·h/mL | 0.87 h | 0.14 | 0.5 µg/mL | 2.8 h | 0.063 µg/mL | 0.54 mL/min/kg
6 | CCO/N=C(\C(=O)N[C@@H]1C(=O)N2C(C(=O)[O-])=C(/C=C/C[n+]3ccc(-c4csc(/C([O-])=N/C#N)n4)cc3)CS[C@H]12)c1csc(N)n1.[Na+] | 27400 ng·h/mL | 2 µg/mL | 0.25 µg/mL | 0.69 | 12.2 mL/min/kg | 0.125 µg/mL | 0.125 µg/mL | 0.5 µg/mL | 48000 ng·h/mL | 0.74 h | 0.23 | 0.25 µg/mL | 5.16 h | 0.063 µg/mL | 
7 | CCO/N=C(\C(=O)N[C@@H]1C(=O)N2C(C(=O)[O-])=C(C[n+]3ccc(-c4cc(/C([O-])=N/C#N)[nH]n4)cc3)CS[C@H]12)c1nc(N)sc1Cl.[Na+] | 41500 ng·h/mL | 0.125 µg/mL | 2 µg/mL | 0.43 | 8 mL/min/kg | 0.125 µg/mL | 2 µg/mL | 1 µg/mL |  | 0.59 h |  | 0.25 µg/mL |  | 0.25 µg/mL | 
8 | CCO/N=C(\C(=O)N[C@@H]1C(=O)N2C(C(=O)[O-])=C(C=CC[n+]3ccc(-c4cc(/C([O-])=N/C#N)[nH]n4)cc3)CS[C@H]12)c1csc(N)n1.[Na+] | 17400 ng·h/mL | 1 µg/mL | 0.25 µg/mL | 0.76 | 19.1 mL/min/kg | 0.25 µg/mL | 0.125 µg/mL | 0.25 µg/mL |  | 0.85 h |  | 0.5 µg/mL |  | 0.125 µg/mL | 
9 | CCCO/N=C(\C(=O)N[C@@H]1C(=O)N2C(C(=O)[O-])=C(C[n+]3ccc(-c4cc(/C([O-])=N/C#N)[nH]n4)cc3)CS[C@H]12)c1csc(N)n1.[Na+] (stereo in doubt) | 8900 ng·h/mL | 1 µg/mL | 1 µg/mL | 0.63 | 37.4 mL/min/kg | 0.25 µg/mL | 1 µg/mL | 0.5 µg/mL |  | 0.98 h |  | 0.5 µg/mL |  | 0.063 µg/mL | 
10 | CCO/N=C(\C(=O)N[C@@H]1C(=O)N2C(C(=O)[O-])=C(C[n+]3ccc(-c4cc(/C([O-])=N/C#N)[nH]n4)cc3)CS[C@H]12)c1csc(N)n1.[Na+] (stereo in doubt) | 10800 ng·h/mL | 0.5 µg/mL | 0.25 µg/mL | 0.77 | 30.8 mL/min/kg | 0.25 µg/mL | 0.5 µg/mL | 1 µg/mL |  | 1.14 h |  | 0.5 µg/mL |  | 0.063 µg/mL | 
11 | CO/N=C(\C(=O)N[C@@H]1C(=O)N2C(C(=O)[O-])=C(C[n+]3ccc(-c4cc(/C([O-])=N/C#N)[nH]n4)cc3)CS[C@H]12)c1csc(N)n1.[Na+] (stereo in doubt) | 18100 ng·h/mL | 2 µg/mL | 0.25 µg/mL | 0.85 | 18.4 mL/min/kg | 0.25 µg/mL | 0.25 µg/mL | 1 µg/mL |  | 0.91 h |  | 0.5 µg/mL |  | 0.063 µg/mL | 
12 | N#C/N=C(\[O-])c1cc(-c2cc[n+](CC3=C(C(=O)[O-])N4C(=O)[C@@H](NC(=O)/C(=N\OCCF)c5csc(N)n5)[C@H]4SC3)cc2)n[nH]1.[Na+] (stereo in doubt) | 12700 ng·h/mL | 1 µg/mL | 0.125 µg/mL | 0.76 | 26.2 mL/min/kg | 0.25 µg/mL | 0.25 µg/mL | 1 µg/mL |  | 1.06 h |  | 0.5 µg/mL |  | 0.063 µg/mL | 

From ChEMBL document CHEMBL3875165, “Novel broad-spectrum and long-acting parenteral cephalosporins having an acyl cyanamide moiety at the C-3 terminal: Synthesis and structure-activity relationships” (Eur J Med Chem, 2016)
